# Assay results of several laboratories.
# Lines come from different studies, so protocols differ.
# ST14: Suppressor of tumorigenicity 14 protein (ST14, Homo sapiens, UniProt Q9Y5Y6)
# CDK2 with cyclin A2: Cyclin-dependent kinase 2, with cyclin A2 (CDK2, Homo sapiens, UniProt P24941)
Structure (SMILES),target,observed,action,technique,tested at,quantity,result
COc1cc(-c2cncc3c2CN(C)Cc2cc(N4CCNCC4)ccc2-3)cc(OC)c1OC,"Vascular endothelial growth factor receptor 3 (FLT4, Homo sapiens, UniProt P35916)",enzyme activity,inhibitor,,1 µM,remaining activity,86%
CNc1ncc2c(/C=C/C(=O)N3CCC(OC)CC3)nn(Cc3cccc(C(F)(F)F)c3)c2n1,"Cyclin-dependent kinase 8, with cyclin C (CDK8, Homo sapiens, UniProt P49336)",enzyme activity,inhibitor,radiometric,1 µM,remaining activity,105%
N=C(N)NCCC[C@H](NC(=O)[C@H](Cc1cccc(I)c1)NC(=O)[C@H](Cc1cscn1)NC(=O)CCc1ccccc1)C(=O)c1nc2ccccc2s1,ST14,enzyme activity,inhibitor,,0.1 µM,remaining activity,79%
CC(=O)Nc1c(N)nc(SCC(=O)N/N=C/c2ccc([N+](=O)[O-])cc2)[nH]c1=O,CDK2 with cyclin A2,enzyme activity,inhibitor,,0.1 µM,inhibition,37.6%
N=C(N)NCCC[C@H](NC(=O)[C@@H](NC(=O)[C@H](Cc1cscn1)NC(=O)CCc1ccccc1)C(c1ccccc1)c1ccccc1)C(=O)c1nc2ccccc2s1,ST14,enzyme activity,inhibitor,,0.1 µM,remaining activity,76%
C=CC(=O)N1CCC(COCC(=O)N2CCN(c3nc(-c4cnc(N)nc4C(F)F)nc(N4CCOC[C@@H]4C)n3)CC2)CC1,"Protein kinase C eta type (PRKCH, Homo sapiens, UniProt P24723)",binding,,competition with immobilised ligand,1 µM,remaining binding,100%
CC(=O)Nc1c(N)nc(SCC(=O)NN)[nH]c1=O,CDK2 with cyclin A2,enzyme activity,inhibitor,,10 nM,inhibition,22.9%
N=C(N)NCCC[C@H](NC(=O)[C@H](CC1CC1)NC(=O)[C@H](Cc1cscn1)NC(=O)CCc1ccccc1)C(=O)c1nc2ccccc2s1,ST14,enzyme activity,inhibitor,,0.1 µM,remaining activity,68%
Cc1cc([C@@H](C)Nc2ccccc2C(=O)O)c2nc(N3CCC(F)(F)CC3)c(C#N)c(=O)n2c1,"Serine/threonine-protein kinase pim-1 (PIM1, Homo sapiens, UniProt P11309)",binding,,competition with immobilised ligand,10 µM,remaining binding,100%
CNC(=O)c1cc(Oc2ccc(NC(=O)Nc3ccc(Cl)c(C(F)(F)F)c3)cc2)ccn1,CDK2 with cyclin A2,enzyme activity,inhibitor,,1 µM,inhibition,81.4%
